According to the M2OR odorant receptor database:
Substitutions are numbered along the chain they refer to.

How the values were obtained:
Details in all cases: stereoisomer not certain
OR1F12P (Homo sapiens) = molecular target: T1, OR1F12P (Homo sapiens) (UniProt Q8NHA8)
T1 sequence (whole entry): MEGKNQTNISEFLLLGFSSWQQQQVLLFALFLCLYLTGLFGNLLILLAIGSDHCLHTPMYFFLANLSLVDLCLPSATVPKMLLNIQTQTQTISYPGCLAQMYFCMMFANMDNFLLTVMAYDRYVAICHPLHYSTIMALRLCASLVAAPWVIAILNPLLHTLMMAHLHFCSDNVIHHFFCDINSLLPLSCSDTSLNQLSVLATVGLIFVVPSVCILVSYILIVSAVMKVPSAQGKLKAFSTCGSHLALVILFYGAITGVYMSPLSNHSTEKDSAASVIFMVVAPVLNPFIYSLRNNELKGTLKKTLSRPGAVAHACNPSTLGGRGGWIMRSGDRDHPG
In short: (§1)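 Assay methods differ from source to source, frequently being transient luciferase assays in mammalian cell lines. For each receptor–molecule pair, the label responsive (active) applies when the original authors judged the measured signal statistically different from baseline, and non-responsive (inactive) applies otherwise.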

OR1F1 = test system: T2, OR1F1
T2 sequence (whole entry): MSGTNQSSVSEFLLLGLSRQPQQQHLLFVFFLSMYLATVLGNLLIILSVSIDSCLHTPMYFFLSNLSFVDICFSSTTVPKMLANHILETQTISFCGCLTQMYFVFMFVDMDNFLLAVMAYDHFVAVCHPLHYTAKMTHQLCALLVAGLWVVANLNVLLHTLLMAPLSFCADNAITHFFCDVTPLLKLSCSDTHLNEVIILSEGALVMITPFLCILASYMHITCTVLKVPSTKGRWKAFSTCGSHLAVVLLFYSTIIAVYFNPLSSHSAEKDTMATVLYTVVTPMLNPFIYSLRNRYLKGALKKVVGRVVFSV
In short: as §1

OR1G1 (Homo sapiens) = molecular target: T3, OR1G1 (Homo sapiens) (UniProt P47890)
T3 sequence (whole entry): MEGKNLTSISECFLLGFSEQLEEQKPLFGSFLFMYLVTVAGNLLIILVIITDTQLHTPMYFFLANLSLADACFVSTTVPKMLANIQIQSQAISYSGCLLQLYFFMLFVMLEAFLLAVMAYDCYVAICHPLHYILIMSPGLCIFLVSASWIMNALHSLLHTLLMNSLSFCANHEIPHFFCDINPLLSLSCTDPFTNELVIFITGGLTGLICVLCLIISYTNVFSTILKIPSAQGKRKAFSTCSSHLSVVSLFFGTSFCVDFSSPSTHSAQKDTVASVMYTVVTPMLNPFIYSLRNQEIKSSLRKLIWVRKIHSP
In short: as §1

OR1I1 (Homo sapiens) = molecular target: T4, OR1I1 (Homo sapiens) (UniProt O60431)
T4 sequence (whole entry): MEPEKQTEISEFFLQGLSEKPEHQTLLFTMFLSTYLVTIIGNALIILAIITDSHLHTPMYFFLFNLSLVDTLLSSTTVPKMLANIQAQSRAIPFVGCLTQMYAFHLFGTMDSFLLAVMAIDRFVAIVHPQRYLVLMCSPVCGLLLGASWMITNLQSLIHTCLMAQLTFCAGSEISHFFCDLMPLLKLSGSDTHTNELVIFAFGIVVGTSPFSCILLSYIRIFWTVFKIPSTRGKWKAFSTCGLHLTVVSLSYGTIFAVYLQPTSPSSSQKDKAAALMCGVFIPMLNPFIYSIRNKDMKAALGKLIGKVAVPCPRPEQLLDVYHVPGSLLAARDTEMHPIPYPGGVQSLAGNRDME
In short: as §1

OR1J1 (Homo sapiens) = molecular target: T5, OR1J1 (Homo sapiens) (UniProt Q8NGS3)
T5 sequence (whole entry): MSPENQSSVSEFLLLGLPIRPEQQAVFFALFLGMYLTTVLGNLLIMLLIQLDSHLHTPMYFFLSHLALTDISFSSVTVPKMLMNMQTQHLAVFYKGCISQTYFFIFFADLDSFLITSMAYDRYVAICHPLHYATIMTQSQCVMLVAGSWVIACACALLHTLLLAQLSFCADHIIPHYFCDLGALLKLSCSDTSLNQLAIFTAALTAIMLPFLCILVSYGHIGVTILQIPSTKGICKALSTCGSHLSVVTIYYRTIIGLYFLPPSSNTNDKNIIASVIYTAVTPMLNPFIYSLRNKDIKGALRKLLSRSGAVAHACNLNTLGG
In short: as §1

OR1J2 (Homo sapiens) = molecular target: T6, OR1J2 (Homo sapiens) (UniProt Q8NGS2)
T6 sequence (whole entry): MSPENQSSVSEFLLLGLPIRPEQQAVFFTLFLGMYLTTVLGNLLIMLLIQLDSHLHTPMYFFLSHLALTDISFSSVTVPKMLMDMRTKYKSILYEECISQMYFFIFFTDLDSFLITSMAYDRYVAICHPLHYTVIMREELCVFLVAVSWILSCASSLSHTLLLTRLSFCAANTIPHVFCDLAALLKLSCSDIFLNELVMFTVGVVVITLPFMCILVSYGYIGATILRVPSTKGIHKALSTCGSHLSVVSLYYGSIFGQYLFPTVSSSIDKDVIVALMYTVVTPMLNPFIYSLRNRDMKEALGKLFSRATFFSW
In short: as §1

OR1J4 (Homo sapiens) = molecular target: T7, OR1J4 (Homo sapiens) (UniProt Q8NGS1)
T7 sequence (whole entry): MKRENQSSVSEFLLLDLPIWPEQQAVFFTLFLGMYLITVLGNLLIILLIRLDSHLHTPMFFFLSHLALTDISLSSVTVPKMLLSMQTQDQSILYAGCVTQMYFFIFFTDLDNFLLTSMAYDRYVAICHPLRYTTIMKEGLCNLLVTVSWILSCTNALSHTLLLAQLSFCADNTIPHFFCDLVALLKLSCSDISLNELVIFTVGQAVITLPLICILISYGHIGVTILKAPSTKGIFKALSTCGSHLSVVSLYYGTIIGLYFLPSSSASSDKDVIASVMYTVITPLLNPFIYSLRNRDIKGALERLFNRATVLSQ
In short: as §1

OR1K1 (Homo sapiens) = molecular target: T8, OR1K1 (Homo sapiens) (UniProt Q8NGR3)
T8 sequence (whole entry): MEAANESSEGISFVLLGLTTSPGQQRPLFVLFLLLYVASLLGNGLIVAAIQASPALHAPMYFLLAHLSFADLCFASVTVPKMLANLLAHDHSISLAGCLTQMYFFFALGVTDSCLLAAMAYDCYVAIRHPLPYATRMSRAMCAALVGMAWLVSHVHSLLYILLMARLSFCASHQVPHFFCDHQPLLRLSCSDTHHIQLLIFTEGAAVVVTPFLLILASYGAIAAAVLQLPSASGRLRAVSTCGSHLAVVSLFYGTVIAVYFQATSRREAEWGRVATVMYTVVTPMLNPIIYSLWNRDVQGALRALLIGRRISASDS
In short: as §1

OR1L1 (Homo sapiens) = molecular target: T9, OR1L1 (Homo sapiens) (UniProt Q8NH94)
T9 sequence (whole entry): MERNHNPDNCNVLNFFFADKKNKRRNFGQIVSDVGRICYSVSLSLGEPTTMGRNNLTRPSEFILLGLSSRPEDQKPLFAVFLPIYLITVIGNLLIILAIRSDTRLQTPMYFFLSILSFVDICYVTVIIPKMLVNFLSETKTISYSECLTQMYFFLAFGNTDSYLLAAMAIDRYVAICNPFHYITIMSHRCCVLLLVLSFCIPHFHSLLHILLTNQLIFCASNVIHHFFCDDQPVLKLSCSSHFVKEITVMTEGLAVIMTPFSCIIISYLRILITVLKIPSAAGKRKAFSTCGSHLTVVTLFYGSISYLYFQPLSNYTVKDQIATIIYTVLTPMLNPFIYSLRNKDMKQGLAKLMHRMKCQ
In short: as §1

OR1L3 (Homo sapiens) = molecular target: T10, OR1L3 (Homo sapiens) (UniProt Q8NH93)
T10 sequence (whole entry): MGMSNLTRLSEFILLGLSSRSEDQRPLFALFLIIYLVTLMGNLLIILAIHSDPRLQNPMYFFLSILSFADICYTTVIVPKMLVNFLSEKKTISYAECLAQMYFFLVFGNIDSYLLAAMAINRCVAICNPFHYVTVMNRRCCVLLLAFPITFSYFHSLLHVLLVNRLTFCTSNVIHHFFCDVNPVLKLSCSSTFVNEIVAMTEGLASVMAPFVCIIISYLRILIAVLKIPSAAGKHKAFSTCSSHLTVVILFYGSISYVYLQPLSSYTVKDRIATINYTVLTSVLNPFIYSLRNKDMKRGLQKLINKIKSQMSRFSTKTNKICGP
In short: as §1

OR1L4 (Homo sapiens) = molecular target: T11, OR1L4 (Homo sapiens) (UniProt Q8NGR5)
T11 sequence (whole entry): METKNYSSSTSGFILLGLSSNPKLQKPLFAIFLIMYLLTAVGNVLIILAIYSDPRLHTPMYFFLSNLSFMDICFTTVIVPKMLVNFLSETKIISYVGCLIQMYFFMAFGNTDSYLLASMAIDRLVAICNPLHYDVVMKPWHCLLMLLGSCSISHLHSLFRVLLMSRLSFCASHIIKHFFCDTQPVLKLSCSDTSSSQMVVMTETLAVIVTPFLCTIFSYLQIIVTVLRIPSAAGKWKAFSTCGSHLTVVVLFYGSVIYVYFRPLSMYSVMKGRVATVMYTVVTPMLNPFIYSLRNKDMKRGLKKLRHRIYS
In short: as §1

OR1L4 = test system: T12, OR1L4
T12 sequence (whole entry): T11 sequence (whole entry) with G234R
In short: as §1

OR1L6 (Homo sapiens) = molecular target: T13, OR1L6 (Homo sapiens) (UniProt Q8NGR2)
T13 sequence (whole entry): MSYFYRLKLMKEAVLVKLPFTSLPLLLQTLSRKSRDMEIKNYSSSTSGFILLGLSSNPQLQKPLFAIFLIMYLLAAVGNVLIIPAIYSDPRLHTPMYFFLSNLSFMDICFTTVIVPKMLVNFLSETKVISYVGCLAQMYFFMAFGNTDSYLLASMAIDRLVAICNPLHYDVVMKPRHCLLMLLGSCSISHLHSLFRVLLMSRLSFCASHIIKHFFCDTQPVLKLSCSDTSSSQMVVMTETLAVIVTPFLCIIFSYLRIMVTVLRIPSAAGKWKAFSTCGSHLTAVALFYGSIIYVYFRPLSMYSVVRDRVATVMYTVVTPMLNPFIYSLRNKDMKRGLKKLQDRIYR
In short: as §1

OR1L8 (Homo sapiens) = molecular target: T14, OR1L8 (Homo sapiens) (UniProt Q8NGR8)
T14 sequence (whole entry): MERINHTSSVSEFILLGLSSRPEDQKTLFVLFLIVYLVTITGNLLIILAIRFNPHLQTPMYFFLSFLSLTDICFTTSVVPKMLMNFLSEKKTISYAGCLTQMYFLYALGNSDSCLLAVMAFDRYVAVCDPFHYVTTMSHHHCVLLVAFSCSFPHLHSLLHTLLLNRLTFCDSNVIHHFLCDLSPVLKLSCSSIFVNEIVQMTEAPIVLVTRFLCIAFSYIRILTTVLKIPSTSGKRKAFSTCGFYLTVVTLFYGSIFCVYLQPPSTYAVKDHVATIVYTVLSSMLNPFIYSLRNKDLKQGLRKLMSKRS
In short: as §1

OR1L8 T27P R211P = test system: T15, OR1L8 T27P R211P
T15 sequence (whole entry): T14 sequence (whole entry) with T27P, R211P
In short: as §1

OR1M1 (Homo sapiens) = molecular target: T16, OR1M1 (Homo sapiens) (UniProt Q8NGA1)
T16 sequence (whole entry): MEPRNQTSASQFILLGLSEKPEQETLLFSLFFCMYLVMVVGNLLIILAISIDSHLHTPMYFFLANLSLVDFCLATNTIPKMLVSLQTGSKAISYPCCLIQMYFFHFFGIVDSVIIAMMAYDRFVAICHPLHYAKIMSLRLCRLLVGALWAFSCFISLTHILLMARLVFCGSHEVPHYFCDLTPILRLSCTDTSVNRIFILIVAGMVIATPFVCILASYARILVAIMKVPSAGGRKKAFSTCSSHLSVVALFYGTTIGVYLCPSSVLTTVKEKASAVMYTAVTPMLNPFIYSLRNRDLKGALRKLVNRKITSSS
In short: as §1

OR1N1 (Homo sapiens) = molecular target: T17, OR1N1 (Homo sapiens) (UniProt Q8NGS0)
T17 sequence (whole entry): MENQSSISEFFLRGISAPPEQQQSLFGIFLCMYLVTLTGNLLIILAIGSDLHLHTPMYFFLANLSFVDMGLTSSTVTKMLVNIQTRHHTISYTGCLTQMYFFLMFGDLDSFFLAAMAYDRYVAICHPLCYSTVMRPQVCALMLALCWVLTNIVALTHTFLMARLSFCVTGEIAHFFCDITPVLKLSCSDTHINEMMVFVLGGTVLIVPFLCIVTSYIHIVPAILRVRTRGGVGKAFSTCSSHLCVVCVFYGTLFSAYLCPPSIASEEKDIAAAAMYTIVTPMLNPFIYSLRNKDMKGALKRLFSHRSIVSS
In short: as §1

OR1N2 W37R = test system: T18, OR1N2 W37R
T18 sequence (whole entry): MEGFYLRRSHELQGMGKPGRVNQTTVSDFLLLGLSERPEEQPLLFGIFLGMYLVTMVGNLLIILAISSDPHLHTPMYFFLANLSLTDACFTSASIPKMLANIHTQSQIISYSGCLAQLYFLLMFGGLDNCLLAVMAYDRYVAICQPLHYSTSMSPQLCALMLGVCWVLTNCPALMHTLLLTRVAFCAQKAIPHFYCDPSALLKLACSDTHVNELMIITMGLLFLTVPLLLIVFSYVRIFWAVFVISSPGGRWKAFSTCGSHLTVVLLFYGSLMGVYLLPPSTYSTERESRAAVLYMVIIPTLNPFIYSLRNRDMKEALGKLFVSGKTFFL
In short: as §1

Measured: odorant receptor agonist call

CCCCCCC=CCCC=O
inactive: OR1F12P (Homo sapiens) | OR1F1 | OR1G1 (Homo sapiens) | OR1I1 (Homo sapiens) | OR1J1 (Homo sapiens) | OR1J2 (Homo sapiens) | OR1J4 (Homo sapiens) | OR1K1 (Homo sapiens) | OR1L1 (Homo sapiens) | OR1L3 (Homo sapiens) | OR1L4 (Homo sapiens) | OR1L4 | OR1L6 (Homo sapiens) | OR1L8 (Homo sapiens) | OR1L8 T27P R211P | OR1M1 (Homo sapiens) | OR1N1 (Homo sapiens) | OR1N2 W37R

CCCCCC(S)C(C)CO (configuration not stated)
inactive: OR1F12P (Homo sapiens) | OR1G1 (Homo sapiens) | OR1I1 (Homo sapiens) | OR1J1 (Homo sapiens) | OR1J2 (Homo sapiens) | OR1J4 (Homo sapiens) | OR1K1 (Homo sapiens) | OR1L1 (Homo sapiens) | OR1L3 (Homo sapiens) | OR1L4 (Homo sapiens) | OR1L6 (Homo sapiens) | OR1L8 (Homo sapiens) | OR1M1 (Homo sapiens) | OR1N1 (Homo sapiens)
